PAFAH1B2 FP inh: inhibitors of human PAFAH1B2 | P68402 | recombinant PAFAH1B2, FP-rhodamine activity probe, fluorescence polarization | inhibition, % at 3.39 µM | 340,000 compounds, 1.2% hits;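 active = inhibition above the mean of all tested compounds plus 3 SD, cut at about 24% in these data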;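 also: 0% = enzyme with DMSO and 100% = wells lacking PAFAH1B2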
Target sequence (P68402 whole entry, looked up): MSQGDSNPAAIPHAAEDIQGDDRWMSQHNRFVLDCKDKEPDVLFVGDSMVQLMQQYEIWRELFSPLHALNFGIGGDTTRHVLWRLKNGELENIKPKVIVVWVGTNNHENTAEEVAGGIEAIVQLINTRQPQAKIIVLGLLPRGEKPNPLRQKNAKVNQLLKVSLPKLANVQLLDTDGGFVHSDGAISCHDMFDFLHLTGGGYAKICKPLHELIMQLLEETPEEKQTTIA
PAFAH1B3 FP inh: inhibitors of human PAFAH1B3; Q15102; 340,000 compounds, 0.28% hits; recombinant PAFAH1B3, FP-rhodamine probe, fluorescence polarization; inhibition, % at 3.39 µM;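 active = inhibition above the screen-wide average of all tested compounds plus 3 SD, cut at about 25% in these data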;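 also: 0% = enzyme with DMSO only and 100% = wells lacking PAFAH1B3 protein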
Target sequence (Q15102 whole entry, looked up): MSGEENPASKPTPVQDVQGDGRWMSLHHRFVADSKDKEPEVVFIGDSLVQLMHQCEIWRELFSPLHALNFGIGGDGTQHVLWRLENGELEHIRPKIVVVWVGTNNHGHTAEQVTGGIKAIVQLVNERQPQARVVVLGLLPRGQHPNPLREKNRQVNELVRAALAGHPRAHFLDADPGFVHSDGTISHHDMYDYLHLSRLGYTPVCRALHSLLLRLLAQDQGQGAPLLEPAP
NR3A LBD binder: modulators (binders) of human NR3A ligand-binding domain; NR3A LBD differential scanning fluorimetry, Tm shift; 0% = protein alone, 100% = glycine-bound protein; Tm shift relative to glycine control, % at 25 µM; AID 1259313; 340,000 compounds, 2.5% hits;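 active = melting temperature shift of at least 10% of the positive control shift, at one fixed dose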
PAFAH2 inh: inhibitors of human PAFAH2 | Q99487 | recombinant PAFAH2, FP-rhodamine activity probe, fluorescence polarization | inhibition, % at 3.39 µM | 340,000 compounds, 0.99% hits | AID 492956;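 active = inhibition above the mean over all tested compounds plus 3 SD, cut at about 30% in these data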;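 also: inhibitors block probe labeling of enzyme so polarization drops; 0% = enzyme with DMSO and 100% = wells lacking PAFAH2 protein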
UCH37 DUB inh: inhibitors of human deubiquitinating enzyme UCH37; Q9Y5K5; purified proteasome/UCH37, Ub-AMC cleavage fluorescence; inhibition, % (no concentration beside the values); 330,000 compounds, 0.33% hits; AID 588478;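 active = mean inhibition over replicate wells above about 20%, limit read from the data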;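 also: 0% = compound-free wells with enzyme and 100% = wells lacking proteasome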
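System: Proteasome-associated human UCH37 deubiquitinase; Input: 0.15 nM proteasome in added enzyme buffer; Also added: Ub-AMC substrate from 1 µM stock; Incubation: 30 min compound-proteasome preincubation then 25 min substrate reaction, room temperature; Detection: fluorescence, ex 355 nm, em 460 nm; Read-out: % inhibition of Ub-AMC cleavage fluorescence; Benchmarks: no-proteasome and no-compound wells.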
pPAFAH FP inh: pPAFAH (human) enzyme inhibition; recombinant pPAFAH, FP-rhodamine probe fluorescence polarization; 330,000 compounds, 1.5% hits; inhibition, % at 3.39 µM; AID 463082; Q13093;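 active = inhibition above the mean inhibition across the screen plus 3 SD, cut at about 25% in these data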;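 also: inhibitors block binding of the rhodamine activity-based probe so polarization drops; 0% = enzyme with DMSO and 100% = wells lacking pPAFAH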
The depositor's hits bear a star; x = not tested or not shown. This is a sample that favours compounds with a hit; in the whole collection about 4.8% have one here.

SMILES	PAFAH1B2 FP inh	PAFAH1B3 FP inh	NR3A LBD binder	PAFAH2 inh	UCH37 DUB inh	pPAFAH FP inh
CC1(C)CC(c2nc(-c3ccccc3)cs2)CCS1 (centres undefined)	1	-2	10*	7	4	0
COc1ccc(OC)c(/C=N/NC(=O)c2cc3c(OC)cccc3[nH]2)c1	13	12	6	4	x	25*
CC(=NNC(=O)c1cccc(Br)c1)c1cccc(NC(=O)c2ccc(C)o2)c1	x	x	x	x	2	x
O=C(/C=C/c1ccc(N2CCC(c3ccccc3)=N2)cc1)c1ccccc1	x	x	30*	x	8	-18
CC(/C=C/c1ccc2c(c1)OCO2)=NNC(=O)COc1ccccc1C	x	x	x	x	-8	x
Cc1nc(N2CCC(C)CC2)c2c(C)c(C(=O)Nc3ccc(C(F)(F)F)cc3)sc2n1	-9	-11	13*	-37	-140	1
Clc1cccc(C(Cc2nc3ccccc3[nH]2)=NNc2ccccc2)c1	x	x	x	x	6	x
N#Cc1c(NC(=S)NC(=O)c2ccccc2)sc2c1CCCC2	-1	5	12*	6	2	-2
CCOc1ccccc1Oc1cn[nH]c1-c1ccc(O)cc1O	8	10	5	0	4	6
Cn1cccc1CC(=O)NN=Cc1cccc([N+](=O)[O-])c1	x	x	x	x	5	x
COc1cc(C=NNC(=O)c2ccncc2)ccc1OCC(=O)Nc1cccc([N+](=O)[O-])c1	x	x	x	x	1	x
Cc1ccc(CSc2nc3c(c(=O)[nH]2)CCC3)cc1	25*	10	-1	2	1	8
CC(=O)Nc1nc(C)c(CCC2OCCO2)c(=O)[nH]1	6	6	12*	-7	4	7
Cc1ccc2nc(C)cc(Cl)c2c1	5	-4	1	7	0	0
Cc1ccc(S(=O)(=O)Nc2nc3ccccc3nc2NCc2ccco2)cc1	30*	26*	-12	34*	-56	15
CCOc1ccc(NC(=S)Nc2ccc(OCc3ccccc3)cc2)cc1	-6	-2	8	4	0	4
O=C1C(C=Nc2ccccc2O)=C(O)c2ccccc21	2	-8	-2	10	6	2
Cc1ccc(NC(=O)NNC(=O)COc2ccc(Cl)cc2)cc1	-4	-5	7	0	4	1
O=C(CSC1=NC(=O)C(c2ccccc2)C(=O)N1)Nc1cccc(Cl)c1 (centres undefined)	4	19	-1	-1	9	-1
O=C(CNc1ccccc1)N/N=C/c1ccc2c(c1)OCCO2	-1	3	16*	2	x	-2
CN(C)c1ccc(C=NNC(=O)CNC(=O)c2ccncc2)cc1	x	x	x	x	-42	x
O=C(COC(=O)c1ccccc1F)NNC(=O)c1ccccc1	8	10	1	-1	3	9
OC(COCC(F)(F)C(F)(F)C(F)(F)C(F)F)Cn1c2ccc(Cl)cc2c2cc(Cl)ccc21 (centres undefined)	-27	-38	19*	-59	x	-8
O=C(COC(=O)c1cnccn1)Nc1ccc(Cl)cn1	-2	5	-1	-5	-1	5
O=C(CSc1nc2nc(-c3cccs3)cc(C(F)(F)F)c2c(=O)[nH]1)Nc1c(F)c(F)c(F)c(F)c1F	-1	-3	22*	-5	-1	-4
SMILES	PAFAH1B2 FP inh	PAFAH1B3 FP inh	NR3A LBD binder	PAFAH2 inh	UCH37 DUB inh	pPAFAH FP inh
O=[N+]([O-])c1cc(Cl)cc(/C=N/NC(=S)Nc2ccc(S(=O)(=O)N3CCOCC3)cc2)c1O	37*	23	9	42*	x	52*
COc1ccc(C=NNc2nc(NCc3ccco3)nc(Nc3ccc(OC)cc3)n2)cc1	x	x	x	x	4	x
Cn1cnc2c(NN=Cc3cccs3)ncnc21	x	x	x	x	15	x
Oc1nc(Nc2ccccc2)sc1/C=C1\C=Nc2ccccc21	6	19	27*	3	3	16
CC(=O)n1c2c(c3ccccc31)OC(N)=C(C#N)C2c1cccc(Cl)c1Cl (centres undefined)	-2	-8	13*	-10	1	-5
CC(=O)Cc1nsc(NC(=O)c2cn(-c3ccccc3)nc2-c2ccc(Br)cc2)n1	-8	-7	31*	-22	1	0
O=C(Nc1cccc(S(=O)(=O)c2cccc(NC(=O)c3ccco3)c2)c1)c1ccco1	-11	-16	35*	-16	0	-31

Screening results as filed in PubChem BioAssay.
